Consider 21 compounds from ChEMBL document CHEMBL1143286, “Discovery of pentacyclic compounds as potent inhibitors of hepatitis C virus NS5B RNA polymerase” (Bioorg Med Chem Lett, 2009).

A short description of data set [1]: Inhibition of HCV BK NS5B polymerase deltaC21 mutant. In kind it is single protein, NS5B polymerase (HCV isolate BK). The method, boiled down: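 Purified NS5B enzyme (BK strain, C-terminal 21-residue truncation) assayed for polymerase activity on heterogeneous template RNA, following a modified version of a previously published procedure.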
Data set [2] has as its system Hepatitis C virus. The experiment in a line: Antiviral activity against HCV assessed as inhibition of viral subgenomic RNA replication in human HuH7 cells by replicon assay in presence of 10% fetal calf serum. Format: functional, organism-based, Hepacivirus hominis. As to conditions: Huh-7.
The subject of data set [3] is Hepatitis C virus. The experiment in a line: Antiviral activity against HCV assessed as inhibition of viral subgenomic RNA replication in human HuH7 cells by replicon assay in presence of 50% normal human serum. In kind it is functional, organism-based, Hepacivirus hominis, Huh-7.
In data set [4] the test system is Hepatitis C virus. Kind of data set: Ratio of EC50 for HCV RNA replication in human HuH7 cells in presence of 50% normal human serum to EC50 for HCV RNA replication in human HuH7 cells in presence of 10% fetal calf serum. Format: functional, Hepacivirus hominis, Huh-7.
For a further data set, the system named is Plasma. The experiment in a line: Protein binding in human plasma. In kind it is ADME, cell-free.

pEC50, pIC50: −log10 of the molar value.

The pIC50 is the negative decadic logarithm of the IC50, by convention in mol/L. Lower therefore signals a large IC50. As a reminder, the pEC50 is the negative decadic logarithm of the EC50, by convention in mol/L. On to `CN(C)C(=O)Cn1c(-c2ccccc2)c(C2CCCCC2)c2ccc(C(=O)O)cc21`, for which the pIC50 in data set [1] is 6.37. In addition, the pEC50 with Hepatitis C virus [2] is 5.81; with Hepatitis C virus [3] (Hepatitis C virus, Huh-7), 5.01.

In data set [1], `CN(C)CCN1CCn2c(c(C3CCCCC3)c3ccc(C(=O)O)cc32)-c2ccccc21` showed a pIC50 of 7.55. Further, the pEC50 is 6.89 in the data set on Hepatitis C virus [2] and 6.44 in the data set on Hepatitis C virus [3] (Hepatitis C virus, Huh-7).

For `CN1CC[C@@H]2c3ccccc3-c3c(C4CCCCC4)c4ccc(C(=O)O)cc4n3C[C@@H]21`, in data set [1], the pIC50 is 7.70. The pEC50 in the data set on Hepatitis C virus [2] is 5.92; in the data set on Hepatitis C virus [3] (Hepatitis C virus, Huh-7), 5.42. For the same compound, the “Ratio EC50” value in the data set on Hepatitis C virus [4] is reported as 3.

In turn, `CN(C)CC(=O)N1CC[C@H]2Cn3c(c(C4CCCCC4)c4ccc(C(=O)O)cc43)-c3ccccc3[C@@H]21` had a pIC50 in data set [1] of 7.51. The pEC50 in the data set on Hepatitis C virus [2] was 6.77; in the data set on Hepatitis C virus [3] (Hepatitis C virus, Huh-7) it was 6.68.

In data set [1], `COc1ccc2c(c1)[C@H]1[C@@H](CCN1C(=O)CN(C)C)Cn1c-2c(C2CCCCC2)c2ccc(C(=O)O)cc21` gave a pIC50 of 7.64. Besides, the pEC50 with Hepatitis C virus [2] was 7.49; in the data set with Hepatitis C virus [3] (Hepatitis C virus, Huh-7), 6.96.

Consider `O=C(O)c1ccc2c(C3CCCCC3)c3n(c2c1)C[C@@H]1CCN(CCN2CCCCC2)[C@H]1c1ccccc1-3`, for which the pIC50 in data set [1] was 7.96. In addition, the pEC50 in the data set with Hepatitis C virus [2] was 7.40; in the data set with Hepatitis C virus [3] (Hepatitis C virus, Huh-7), 6.66. The compound further registered an Activity with Plasma of 92%.

On to `CN(C)CCN1CCn2c(c(C3CCCCC3)c3ccc(C(=O)O)cc32)-c2ccccc2C1`, for which the pIC50 in data set [1] is 7.57. Besides, the pEC50 with Hepatitis C virus [2] was 6.85; with Hepatitis C virus [3] (Hepatitis C virus, Huh-7) it was 6.07.

Turning to `COc1ccc2c(c1)[C@@H]1[C@@H](CCN1CCN(C)C)Cn1c-2c(C2CCCCC2)c2ccc(C(=O)O)cc21`, the pIC50 in data set [1] is 7.68. Also, the negative-log EC50 (pEC50) was 6.82 with Hepatitis C virus [2] and 6.57 in the data set on Hepatitis C virus [3] (Hepatitis C virus, Huh-7).

Take `CN(C)CCN1CC[C@H]2Cn3c(c(C4CCCCC4)c4ccc(C(=O)O)cc43)-c3ccccc3[C@@H]21`: in data set [1], the pIC50 was 7.70. Also, the pEC50 was 7.49 with Hepatitis C virus [2] and 7.01 in the data set with Hepatitis C virus [3] (Hepatitis C virus, Huh-7). Moreover, the Activity in the data set on Plasma turned out to be 91.5%.

Turning to `O=C(O)c1ccc2c(C3CCCCC3)c3n(c2c1)C[C@@H]1CCN(CCCN2CCCCC2)[C@@H]1c1ccccc1-3`, the pIC50 in data set [1] was 7.96. Moreover, the pEC50 in the data set on Hepatitis C virus [2] is 7.28; in the data set with Hepatitis C virus [3] (Hepatitis C virus, Huh-7), 6.96.

For the compound `COc1ccc2c(c1)[C@H]1[C@@H](CCN1C(=O)OCCN(C)C)Cn1c-2c(C2CCCCC2)c2ccc(C(=O)O)cc21`, the pIC50 in data set [1] is 7.68. In addition, the pEC50 in the data set on Hepatitis C virus [2] is 6.74; in the data set with Hepatitis C virus [3] (Hepatitis C virus, Huh-7), 6.65.

In data set [1], `CN1CC[C@H]2Cn3c(c(C4CCCCC4)c4ccc(C(=O)O)cc43)-c3ccccc3[C@H]21` gave a pIC50 of 6.85. For the same compound, the pEC50 is 6.11 in the data set with Hepatitis C virus [2] and 5.60 in the data set with Hepatitis C virus [3] (Hepatitis C virus, Huh-7). The “Ratio EC50” value in the data set on Hepatitis C virus [4] turned out to be 3.

On to `CN1CC[C@H]2Cn3c(c(C4CCCCC4)c4ccc(C(=O)O)cc43)-c3ccccc3[C@@H]21`, for which, in data set [1], the pIC50 was 7.40. Besides, the pEC50 is 6.08 in the data set with Hepatitis C virus [2] and 6.15 with Hepatitis C virus [3] (Hepatitis C virus, Huh-7). The “Ratio EC50” value in the data set on Hepatitis C virus [4] is recorded as 1.

In the case of `CN(C)[C@H]1C[C@H]2Cn3c(c(C4CCCCC4)c4ccc(C(=O)O)cc43)-c3ccccc3[C@H]2C1`, the pIC50 in data set [1] was 7.52. Besides, the pEC50 with Hepatitis C virus [2] was 6.89; with Hepatitis C virus [3] (Hepatitis C virus, Huh-7) it was 6.05. The “Ratio EC50” value in the data set with Hepatitis C virus [4] was determined as 7.

Regarding `CN(C)CCNC(=O)N1CC[C@H]2Cn3c(c(C4CCCCC4)c4ccc(C(=O)O)cc43)-c3ccccc3[C@@H]21`, the pIC50 in data set [1] was 7.62. For the same compound, the pEC50 is 6.20 in the data set on Hepatitis C virus [2] and 6.32 with Hepatitis C virus [3] (Hepatitis C virus, Huh-7).

The compound `CN(C)C(=O)CN1CC[C@H]2Cn3c(c(C4CCCCC4)c4ccc(C(=O)O)cc43)-c3ccccc3[C@@H]21` had a pIC50 in data set [1] of 7.77. In addition, the pEC50 is 7.11 with Hepatitis C virus [2] and 7.02 with Hepatitis C virus [3] (Hepatitis C virus, Huh-7).

Consider `COc1ccc2c(c1)[C@@H]1[C@H](CCN1CCN(C)C)Cn1c-2c(C2CCCCC2)c2ccc(C(=O)O)cc21`, for which, in data set [1], the pIC50 is 6.51. Moreover, the pEC50 in the data set with Hepatitis C virus [2] was under 6.00; in the data set with Hepatitis C virus [3] (Hepatitis C virus, Huh-7) it was under 6.00.

The compound `CN(C)CCCN1CC[C@H]2Cn3c(c(C4CCCCC4)c4ccc(C(=O)O)cc43)-c3ccccc3[C@@H]21` showed a pIC50 in data set [1] of 7.62. Besides, the pEC50 was 7.24 in the data set on Hepatitis C virus [2] and 7.10 in the data set on Hepatitis C virus [3] (Hepatitis C virus, Huh-7).

With `CN(C)CCN1CC[C@H]2Cn3c(c(C4CCCCC4)c4ccc(C(=O)O)cc43)-c3ccccc3[C@H]21`, in data set [1], the pIC50 is 7.52. The pEC50 is 6.59 in the data set on Hepatitis C virus [2] and 6.21 in the data set on Hepatitis C virus [3] (Hepatitis C virus, Huh-7).

As to `COc1ccc2c(c1)[C@H]1[C@@H](CCN1CCN(C)C)Cn1c-2c(C2CCCCC2)c2ccc(C(=O)O)cc21` (stereo in doubt; 8b), the pIC50 in data set [1] is 8.10. In addition, the pEC50 with Hepatitis C virus [2] is 7.60; in the data set on Hepatitis C virus [3] (Hepatitis C virus, Huh-7), 7.20. Also, the “Ratio EC50” value in the data set with Hepatitis C virus [4] is given as 2.5.

Compound `COc1ccc2c(c1)[C@H]1[C@@H](CCN1CCN(C)C)Cn1c-2c(C2CCCCC2)c2ccc(C(=O)O)cc21` (stereo in doubt; 11) had a pIC50 in data set [1] of 8.40. Further, in the data set on Hepatitis C virus [3] (huh-7), the pEC50 is 7.31.
